# Active and inactive are the calls of the source. No cut-off for these calls is given here.
# Columns and labels:
# CCRF-CEM [1] = test: Cytotoxicity against human CCRF-CEM cells assessed as inhibition of cell growth incubated for 72 hrs by MTS assay; type: functional, cell-based
# In short: (§1)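 MTS assay on eight human cancer lines and two non-tumour fibroblast lines. IC50 is the concentration that inhibits cell growth by 50 %. SD typically up to 15 % of the mean.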
# CEM-DNR = test: Cytotoxicity against human CEM-DNR cells assessed as inhibition of cell growth incubated for 72 hrs by MTS assay; type: functional, cell-based; in short: as §1
# HCT-116 = test: Cytotoxicity against human HCT-116 cells assessed as inhibition of cell growth incubated for 72 hrs by MTS assay; type: functional, cell-based; details: HCT-116, 72 h; in short: as §1
# HCT 116 TP53(-/-) = test: Cytotoxicity against human HCT116-p53-null cells assessed as inhibition of cell growth incubated for 72 hrs by MTS assay; type: functional, cell-based; in short: as §1
# K562 = test: Cytotoxicity against human K562 cells assessed as inhibition of cell growth incubated for 72 hrs by MTS assay; type: functional, cell-based; details: K562, 72 h; in short: as §1
# [2] = Cytotoxicity against human K562-Tax cells assessed as inhibition of cell growth incubated for 72 hrs by MTS assay; type: functional, cell-based; in short: as §1
# A549 = test: Cytotoxicity against human A549 cells assessed as inhibition of cell growth incubated for 72 hrs by MTS assay; type: functional, cell-based; details: A549, 72 h; in short: as §1
# U2OS = test: Cytotoxicity against human U2OS cells assessed as inhibition of cell growth incubated for 72 hrs by MTS assay; type: functional, cell-based; in short: as §1
# [3] = Cytotoxicity against human BJ cells assessed as inhibition of cell growth incubated for 72 hrs by MTS assay; type: toxicity, cell-based; in short: as §1
# [4] = Cytotoxicity against human MRC5 cells assessed as inhibition of cell growth incubated for 72 hrs by MTS assay; type: toxicity, cell-based; in short: as §1
# [5] = Stability in human plasma assessed as compound remaining at 2 uM incubated for 15 mins by RF-MS analysis; type: ADME, cell-free; details: read-out: Stability
# In short: (§2)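 Human plasma stability, plasma protein binding and liver microsome stability, each run in triplicate. Error deviations below 10 %.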
# [6] = Stability in human plasma assessed as compound remaining at 2 uM incubated for 30 mins by RF-MS analysis; type: ADME, cell-free; details: read-out: Stability; in short: as §2
# [7] = Stability in human plasma assessed as compound remaining at 2 uM incubated for 60 mins by RF-MS analysis; type: ADME, cell-free; details: read-out: Stability; in short: as §2
# [8] = Stability in human plasma assessed as compound remaining at 2 uM incubated for 120 mins by RF-MS analysis; type: ADME, cell-free; details: read-out: Stability; in short: as §2
# [9] = Plasma protein binding in human assessed as fraction bound at 10 uM incubated for 4 hrs by rapid equilibrium dialysis based RF-MS analysis; type: ADME, cell-free; details: read-out: PPB (converted); in short: as §2
# [10] = Metabolic stability in human liver microsomes assessed as parent compound remaining at 2 uM incubated for 15 mins in presence of NADPH by RF-MS analysis; type: ADME, Microsome; details: read-out: Stability; in short: as §2
# [11] = Metabolic stability in human liver microsomes assessed as parent compound remaining at 2 uM incubated for 30 mins in presence of NADPH by RF-MS analysis; type: ADME, Microsome; details: read-out: Stability; in short: as §2
# [12] = Metabolic stability in human liver microsomes assessed as parent compound remaining at 2 uM incubated for 60 mins in presence of NADPH by RF-MS analysis; type: ADME, Microsome; details: read-out: Stability; in short: as §2
# CCRF-CEM [13] = test: Induction of apoptosis in human CCRF-CEM cells assessed as viable cells at 1 times IC50 incubated for 24 hrs by Annexin V-FITC and PI staining based flow cytometric analysis (reference value: 97.4 %); type: functional
# In short: (§3)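 Washed in Ca2+-containing binding buffer, then stained 15 min at room temperature in the dark with Annexin V-FITC and propidium iodide (PI at half the kit-recommended level). Read at once by flow cytometry with a 488 nm laser, ≥10,000 cells. Debris excluded; quadrants viable, early apoptotic, late apoptotic/necrotic, necrotic. Three independent experiments.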
# CCRF-CEM [14] = test: Induction of apoptosis in human CCRF-CEM cells assessed as early apoptotic cells at 1 times IC50 incubated for 24 hrs by Annexin V-FITC and PI staining based flow cytometric analysis (reference value: 2.1 %); type: functional; in short: as §3
# CCRF-CEM [15] = test: Induction of apoptosis in human CCRF-CEM cells assessed as late apoptotic cells at 1 times IC50 incubated for 24 hrs by Annexin V-FITC and PI staining based flow cytometric analysis (reference value: 0.4 %); type: functional; in short: as §3
# CCRF-CEM [16] = test: Induction of apoptosis in human CCRF-CEM cells assessed as necrotic cells at 1 times IC50 incubated for 24 hrs by Annexin V-FITC and PI staining based flow cytometric analysis (reference value: 0.4 %); type: functional; in short: as §3
# CCRF-CEM [17] = test: Induction of apoptosis in human CCRF-CEM cells assessed as viable cells at 5 times IC50 incubated for 24 hrs by Annexin V-FITC and PI staining based flow cytometric analysis (reference value: 97.4 %); type: functional; in short: as §3
# CCRF-CEM [18] = test: Induction of apoptosis in human CCRF-CEM cells assessed as early apoptotic cells at 5 times IC50 incubated for 24 hrs by Annexin V-FITC and PI staining based flow cytometric analysis (reference value: 2.1 %); type: functional; in short: as §3
# CCRF-CEM [19] = test: Induction of apoptosis in human CCRF-CEM cells assessed as late apoptotic cells at 5 times IC50 incubated for 24 hrs by Annexin V-FITC and PI staining based flow cytometric analysis (reference value: 0.4 %); type: functional; in short: as §3
# CCRF-CEM [20] = test: Induction of apoptosis in human CCRF-CEM cells assessed as necrotic cells at 5 times IC50 incubated for 24 hrs by Annexin V-FITC and PI staining based flow cytometric analysis (reference value: 0.4 %); type: functional; in short: as §3
# Mitochondrial membrane = test: Induction of mitochondrial membrane potential depolarization in human CCRF-CEM cells assessed as fold increase in fluorescence intensity incubated for 24 hrs by JC-1 staining based flow cytometry; type: cell membranes
# CCRF-CEM [21] = test: Inhibition of DNA synthesis in human CCRF-CEM cells at 1 times IC50 incubated for 24 hrs by BrdU incorporation based flow cytometry; type: functional
# In short: (§4)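 Fixed in ice-cold 70 % ethanol, DNA denatured in 2 M HCl for 30 min, neutralised with borax. Stained with anti-BrdU plus FITC secondary, then PI/RNase A for 1 h. Flow cytometry; % BrdU-positive cells.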
# CCRF-CEM [22] = test: Inhibition of DNA synthesis in human CCRF-CEM cells at 5 times IC50 incubated for 24 hrs by BrdU incorporation based flow cytometry; type: functional; in short: as §4
# CCRF-CEM [23] = test: Inhibition of RNA synthesis in human CCRF-CEM cells at 1 times IC50 incubated for 24 hrs by BrU incorporation based flow cytometry; type: functional
# In short: (§5)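 Fixed in 1 % paraformaldehyde/0.05 % NP-40 (15 min at room temperature, then 4 °C overnight). Stained with cross-reacting anti-BrdU plus FITC secondary (45 min each), then PI/RNase A. Flow cytometry; % BrU-positive cells.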
# CCRF-CEM [24] = test: Inhibition of RNA synthesis in human CCRF-CEM cells at 5 times IC50 incubated for 24 hrs by BrU incorporation based flow cytometry; type: functional; in short: as §5
# CCRF-CEM [25] = test: Induction of cell cycle arrest in human CCRF-CEM cells assessed as downregulation of Cyclin A expression at 5 times IC50 incubated for 24 hrs by Western blotting analysis; type: functional, cell-based
# In short: (§6)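 30 µg protein per lane on SDS-PAGE, transferred to nitrocellulose, blocked in 5 % BSA/TBS-Tween. Primary antibodies overnight at 4 °C (Akt, P-Akt Ser473, STAT-3, caspase-3, PARP, cyclin D, cyclin A, Bcl-xL, Bak, Bid, Bim), then HRP secondary and ECL detection. GAPDH as loading control.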
# CCRF-CEM [26] = test: Induction of apoptosis in human CCRF-CEM cells assessed as upregulation of BID expression at 1 to 5 times IC50 incubated for 24 hrs by Western blotting analysis; type: functional, cell-based; in short: as §6
# CCRF-CEM [27] = test: Induction of apoptosis in human CCRF-CEM cells assessed as upregulation of BIM expression at 1 to 5 times IC50 incubated for 24 hrs by Western blotting analysis; type: functional, cell-based; in short: as §6
# CCRF-CEM [28] = test: Induction of apoptosis in human CCRF-CEM cells assessed as downregulation of BCL-XL expression at 5 times IC50 incubated for 24 hrs by Western blotting analysis; type: functional, cell-based; in short: as §6
smiles,measurement,setting,value
CC1(C)[C@@H](O)CC[C@]2(C)[C@H]3CC[C@@H]4[C@H]5[C@H](c6ccc(C#N)c(C#N)c6)CC[C@]5(C(=O)O)CC[C@@]4(C)[C@]3(C)CC[C@@H]12,IC50,CCRF-CEM [1],5.9 µM
same,IC50,CEM-DNR,5.23 µM
same,IC50,HCT-116,23.7 µM
same,IC50,HCT 116 TP53(-/-),31.8 µM
same,IC50,K562,30 µM
same,IC50,[2],5.08 µM
same,IC50,A549,19.9 µM
same,IC50,U2OS,20 µM
same,IC50 at 72 h,[3],35.5 µM
same,IC50 at 72 h,[4],25.3 µM
CC(=O)Nc1ccc(N2C(=O)c3ccc([C@@H]4CC[C@]5(C(=O)O)CC[C@]6(C)[C@H](CC[C@@H]7[C@@]8(C)CC[C@H](OC(C)=O)C(C)(C)[C@@H]8CC[C@]76C)[C@@H]45)cc3C2=O)cc1,IC50,CCRF-CEM [1],16.5 µM
same,IC50,CEM-DNR,20.8 µM
same,IC50,HCT-116,24.4 µM
same,IC50,HCT 116 TP53(-/-),29.6 µM
same,IC50,K562,27.1 µM
same,IC50,[2],18.2 µM
same,IC50,A549,27.1 µM
same,IC50,U2OS,24.3 µM
same,IC50 at 72 h,[3],31.2 µM
same,IC50 at 72 h,[4],19.8 µM
CC1(C)[C@@H](O)CC[C@]2(C)[C@H]3CC[C@@H]4[C@H]5[C@H](c6cc7c(c(-c8ccccc8)c6)C(=O)NC7=O)CC[C@]5(C(=O)O)CC[C@@]4(C)[C@]3(C)CC[C@@H]12,IC50,CCRF-CEM [1],7.18 µM
same,IC50,CEM-DNR,9.65 µM
same,IC50,HCT-116,7.22 µM
same,IC50,HCT 116 TP53(-/-),7.43 µM
same,IC50,K562,7.58 µM
same,IC50,[2],10.4 µM
same,IC50,A549,6.39 µM
same,IC50,U2OS,9.82 µM
same,IC50 at 72 h,[3],34.5 µM
same,IC50 at 72 h,[4],32.4 µM
CC1(C)[C@@H](O)CC[C@]2(C)[C@H]3CC[C@@H]4[C@H]5[C@H](c6cc7c(c(-c8ccccc8)c6)C(=O)N(c6ccccc6)C7=O)CC[C@]5(C(=O)O)CC[C@@]4(C)[C@]3(C)CC[C@@H]12,IC50,CCRF-CEM [1],5.18 µM
same,IC50,CEM-DNR,20 µM
same,IC50,HCT-116,29.4 µM
same,IC50,HCT 116 TP53(-/-),> 50 µM
same,IC50,K562,> 50 µM
same,IC50,[2],23.1 µM
same,IC50,A549,> 50 µM
same,IC50,U2OS,25.9 µM
same,IC50 at 72 h,[3],> 50 µM
same,IC50 at 72 h,[4],> 50 µM
same,"remaining at 0.25 h, 2 µM",[5],96%
same,"remaining at 0.5 h, 2 µM",[6],95%
same,"remaining at 1 h, 2 µM",[7],100%
same,"remaining at 2 h, 2 µM",[8],89%
same,"fraction unbound at 4 h, 10 µM",[9],0.231
same,"remaining at 0.25 h, 2 µM",[10],92%
same,"remaining at 0.5 h, 2 µM",[11],87%
same,"remaining at 1 h, 2 µM",[12],79%
same,Activity,CCRF-CEM [13],90.7%
same,Activity,CCRF-CEM [14],5.4%
same,Activity,CCRF-CEM [15],3.9%
same,Activity,CCRF-CEM [16],0%
same,Activity,CCRF-CEM [17],90.4%
same,Activity,CCRF-CEM [18],5.1%
same,Activity,CCRF-CEM [19],4.5%
same,Activity,CCRF-CEM [20],0%
same,Activity,Mitochondrial membrane,Dose-dependent-effect
same,inhibition (INH),CCRF-CEM [21],35.2%
same,inhibition (INH),CCRF-CEM [22],37.8%
same,inhibition (INH),CCRF-CEM [23],28.4%
same,inhibition (INH),CCRF-CEM [24],16.1%
same,Activity,CCRF-CEM [25],Active
same,Activity,CCRF-CEM [26],Active
same,Activity,CCRF-CEM [27],Active
same,Activity,CCRF-CEM [28],Active
